MEKK2mut PB1 HTS: signal of MEK5 binding to mutant human MEKK2 PB1 domain; bead flow cytometry, Alexa488-MEK5 binding to MEKK2 mutant; percent response, % at 10 µM; actives 0.35% (n = 290,000); in the data active = percent response above about 24%, passing the limit was not always enough
UBC13 polyUb: inhibitors of human UBC13 polyubiquitin chain formation; TR-FRET; inhibition, % at 20 µM; actives 0.47% (n = 330,000); in the data active = inhibition above about 45%, passing the limit was not always enough
Target sequence (P61088 whole entry, looked up): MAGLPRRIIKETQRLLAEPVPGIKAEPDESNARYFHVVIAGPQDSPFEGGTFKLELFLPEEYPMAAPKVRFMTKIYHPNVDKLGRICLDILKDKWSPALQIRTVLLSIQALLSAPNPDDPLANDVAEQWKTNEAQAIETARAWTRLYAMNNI
Apaf-1 inh: inhibitors of human Apaf-1 apoptosome; O14727; reconstituted apoptosome caspase-3 activity, DEVD-Rh110 fluorescence; inhibition, % at 20 µM; actives 0.71% (n = 330,000); AID 489030; active = inhibition of at least 40% at 20 µM;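 note: plate controls were DMSO wells for no effect and DEVD-CHO caspase inhibitor wells for full effect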
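detection = Rh110 fluorescence intensity | test system = biochemical Apaf-1 apoptosome reconstitution | also added = cytochrome c and DEVD-Rh110 substrate | schedule = 30 min plus 50 min, RT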
MEKK2 WT-MEK5: raises or lowers MEK5 binding to wildtype human MEKK2 PB1 domain; actives 1.1% (n = 290,000); bead flow cytometry, Alexa488-MEK5 binding to MEKK2 WT; actives lie on both sides; Q9Y2U5; binding response (% of control), % at 10 µM; in the data active = binding response below about 67% or above about 130%
MEKK3 PB1 HTS: MEKK3-MEK5 PB1 interaction, increase or decrease; AID 1529; binding response (% of control), % at 10 µM; actives 1.4% (n = 290,000); bead-based flow cytometry, Alexa488-MEK5 binding to MEKK3; actives lie on both sides; 0 = blocked by unlabeled MEK5, 100 = vehicle;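 active = binding response more than 3 SD above or below the average of its plate-row segment, actives on both sides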;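 note: Alexa488 bead fluorescence after subtracting the streptavidin-only scavenger bead signal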
Casp3 UBC13 ctr: inhibits human caspase-3 in UBC13 counter-screen | shares compounds with UBC13 polyUb | Recombinant caspase-3, Caspase-Glo 3/7 luminescence, 60 min | inhibition, % at 20 µM | actives 4% (n = 1,400) | AID 488856;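 active = mean inhibition across replicates above about 26%, limit read from the data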;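 note: plate controls were DMSO with caspase-3 for no effect and DMSO wells lacking enzyme for full effect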
Target sequence (P42574 whole entry, looked up): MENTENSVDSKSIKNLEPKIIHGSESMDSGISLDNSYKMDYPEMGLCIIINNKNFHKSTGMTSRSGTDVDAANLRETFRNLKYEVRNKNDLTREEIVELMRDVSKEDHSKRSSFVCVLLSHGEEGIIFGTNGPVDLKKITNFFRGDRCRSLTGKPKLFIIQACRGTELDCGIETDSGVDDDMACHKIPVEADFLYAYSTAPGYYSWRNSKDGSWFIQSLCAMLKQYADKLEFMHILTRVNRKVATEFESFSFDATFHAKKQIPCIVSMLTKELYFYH
UBC13 confirm: human UBC13 polyubiquitin inhibition, confirmed. actives 68% (n = 1,400). shares compounds with UBC13 polyUb. UBC13 polyubiquitination, TR-FRET, biochemical. inhibition, % at 10 µM; in the data active = inhibition above about 45%
* = called active by the depositor; ? = inconclusive; . = no result shown. A selection: hits, their analogues and other compounds. The true share with any hit is near 2.9%.

SMILES	MEKK2mut PB1 HTS	UBC13 polyUb	Apaf-1 inh	MEKK2 WT-MEK5	MEKK3 PB1 HTS	Casp3 UBC13 ctr	UBC13 confirm
COc1ccc(-c2sc3ccccc3c2-c2ccc(OCCN(C)C)cc2)cc1	.	87*	77*	.	.	-10	81*
COc1ccc(NC(=S)NNC(=O)c2nnn(-c3ccccc3)c2C)cc1	-2	59*	3	97	97	-2	82*
CCCN(CCC)CCCNC(=O)c1cc2c(=O)n(CC)c3ccccc3c2s1	7	47*	6	131	107	-4	35
O=C(Nc1cccnc1)c1sc(Nc2ccccc2)nc1-c1ccccc1	-2	48*	9	95	98	-2	11
CN(C)CCCN(C(=O)c1ccco1)c1nc2ccc(Br)cc2s1	17	8	-10	135	106	.	.
O=C(Cn1cnc2ccccc21)N1CCN(S(=O)(=O)c2ccccc2)CC1	-6	3	-6	92	97	.	.
Cc1cccc(OCc2nnc(SCC(=O)O)n2-c2ccccc2)c1	-12	1	-1	96	97	.	.
Cc1c(CCO)c(=O)[nH]n1S(=O)(=O)c1ccc(F)cc1	6	2	8	105	100	.	.
COc1ccc(C(=O)C2CCCN(S(=O)(=O)c3ccccc3F)C2)c(C)c1 (centres undefined)	-5	-1	16	99	96	.	.
O=C(CCCN1C(=O)c2cccc3cccc(c23)C1=O)NCc1cccnc1	-9	2	-16	88	102	.	.
O=C(NCCCN1CCOCC1)c1ccc2c(=O)n(Cc3cccc(Br)c3)c(=S)[nH]c2c1	13	49*	22	114	102	-2	60*
CCOC(=O)c1ccc(NC(=O)c2nc[nH]c2C(=O)NCC(=O)OC(C)(C)C)cc1	4	52*	25	85	91	-2	28
COc1ccc(NC(=O)CC2C(=O)N(Cc3ccccc3)C(=S)N2CCN2CCOCC2)cc1 (centres undefined)	0	-1	2	98	94	.	.
CC(C)OC(=O)Nc1ccc2c(c1)N(C(=O)CCN1CCOCC1)c1ccccc1CC2	-7	0	-4	87	96	.	.
O=C1C=C(NCc2ccccc2)c2ccccc2C1=O	-8	.	.	91	98	.	.
CC(=O)Nc1ccc2c(c1)C(=O)N(c1cccc(C)c1)C2=O	2	46*	-12	99	105	2	40
CCCCN(CC)CCCNC(=O)c1cc2c(=O)n(CC)c3ccccc3c2s1	8	50*	5	122	107	4	62*
CC(=O)Oc1c2occc2cc2ccc(=O)oc12	3	-4	-4	100	89	.	.
N#Cc1ccc(COC(=O)CC(NC(N)=O)c2ccc(Cl)cc2)cc1 (centres undefined)	-1	6	8	95	99	.	.
C#CCOCCOCCOCCNc1nc(N2CCN(C(=O)[C@H](CCCCN)n3cc(CN)nn3)CC2)nc(N2CCN(C(=O)[C@H](CCCN=C(N)N)n3cc(C(N)[C@H](C)CC)nn3)CC2)n1 (some centres undefined)	.	92*	35	.	.	2	103*
Cc1ccc2c(c1)c(N=NC(N)=S)c(O)n2Cc1ccccc1	-2	79*	0	92	87	0	46*
O=C(NCCCO)c1ccc2nc(-c3ccco3)c(-c3ccco3)nc2c1	-3	.	.	94	96	.	.
O=C(CCCN1C(=O)/C(=C/c2ccccc2Cl)SC1=S)NNC(=O)c1ccc(Cl)cc1	14	58*	17	105	117	-1	83*
Cc1cccc(C)c1NC(=O)CN(C)C(=O)c1ccccc1OCc1ccc(F)cc1	.	5	0	.	.	.	.
Cc1ccc(C(=O)NCC(=O)OCc2nnc(-c3ccc([N+](=O)[O-])cc3)o2)s1	.	-14	-11	.	.	.	.
SMILES	MEKK2mut PB1 HTS	UBC13 polyUb	Apaf-1 inh	MEKK2 WT-MEK5	MEKK3 PB1 HTS	Casp3 UBC13 ctr	UBC13 confirm
C/C(=N\NC(=O)c1ccc2ccccc2c1)c1cccs1	1	1	-2	101	104	.	.
Cc1ccc(N(C(=O)c2snc(C(N)=O)c2N)C(C(=O)NCCC(C)C)c2ccco2)cc1 (centres undefined)	-7	74*	21	86	95	-2	62*
CC(C)C(=O)Nc1ccc2nn(-c3ccccc3)nc2c1	0	48*	-2	108	110	49*	32
Nc1cc(C(Cl)=C(Cl)Cl)c(S(N)(=O)=O)cc1S(N)(=O)=O	.	4	-6	.	.	.	.
COc1cc(NC(=S)N2CCN(S(=O)(=O)c3ccccc3)CC2)cc(OC)c1	0	0	5	98	99	.	.
N#Cc1c(N)nc(SCc2ccncc2)c(C#N)c1-c1cccs1	-6	26	14	92	83	.	.
CN(Cc1ccccc1)c1nc(-c2cccc([N+](=O)[O-])c2)nc2ccccc12	1	3	12	103	104	.	.
FC(F)(F)c1ccc(Oc2ccc3cc(Br)ccc3c2)nc1	0	7	-1	99	122	.	.
CC(=O)Cc1nnn(-c2cc(C)on2)n1	-3	-5	-20	101	101	.	.
O=C(CN1CCOCC1)NN1CC(=O)N(c2ccc(Cl)cc2)CC1=O	5	-4	-1	101	105	.	.
O=C(NN1C(=O)/C(=C/C=C/c2ccco2)SC1=S)c1ccccc1O	9	45*	25	98	116	4	-6
NC(=S)N=Nc1c(O)n(CCCl)c2ccc(Br)cc12	-15	58*	-2	96	92	-1	30
Cc1ccc(CNC(=O)NC23CC4CC(CC(C4)C2)C3)cc1	1	2	-1	99	100	.	.
CC(C)c1ccc(NC(=O)C[n+]2ccn(C3=C([O-])c4ccccc4C3=O)c2)cc1	-2	56*	24	97	100	-4	47*
CN(C)CCN(C(=O)CCc1ccccc1)c1nc2c(F)cc(F)cc2s1	3	11	19	130	104	.	.
CCOC(=O)c1nn(-c2ccccc2)c(=O)cc1OCC(=O)Nc1cc(C)ccc1OC	.	48*	-57	.	.	-5	?
